Experimental data reported in paper PMC8212730 (Clinical and Translational Science, 2021).
Like-named read-outs stand apart in the source and are kept apart here.

What was measured:
[1] = tested on: corrected QT interval (QTcF); test: Concentration-corrected QT; format: in vivo, human
How it was run: (§1)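 Patients on ivosidenib 500 mg q.d. had triplicate ECGs with time-matched plasma samples, pooled with two other phase I studies (solid tumours, healthy volunteers): 171 patients, 1203 measurements. Plasma drug was measured by LC-MS/MS. A linear mixed-effects model had population intercept and slope with bivariate-normal between-subject variability. Covariates were selected stepwise (likelihood ratio, 0.05). ΔQTcF and 90% CI were predicted at geometric mean Cmax. Fridericia and Bazett corrections were compared.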

[2] = Concentration-corrected QT; format: in vivo, human; conditions: human, plasma, oral, 500 mg
How it was run: as §1

[3] = human plasma; ref not given; cited from earlier work
CYP2C9 = conditions: in vitro; cited from earlier work
mIDH1 R/R AML = conditions: 500 mg q.d., cited from earlier work
CYP2C8 = conditions: cited from earlier work
R/R AML = test: Exposure-efficacy analysis; format: in vivo, human
How it was run: (§2)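 Plasma drug was measured by LC-MS/MS (ranges 1–1000 and 50–50,000 ng/ml). Data were fitted with a two-compartment population PK model with first-order absorption and elimination. Individual empirical Bayes estimates gave steady-state AUC per patient from the nominal q.d. dose. AUCss was related to CR, CR/CRh, overall response and non-CR/CRh response by logistic regression and Kaplan-Meier plots.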

[4] = Exposure-efficacy analysis; format: in vivo, human; conditions: human, plasma, oral, AUCss range of quartile
How it was run: as §2

[5] = Final population PK model of ivosidenib; format: in vivo, human
Exposure-safety analysis = format: in vivo, human
[6] = single dose 500 mg; cited from earlier work
CYP2B6 = conditions: cited from earlier work
[7] = healthy participants; strong CYP3A4 inhibitor itraconazole; cited from earlier work
human CYP3A4 = conditions: cited from earlier work
[8] = patients with AML after multiple doses of ivosidenib; PBPK model; cited from earlier work
[9] = cited from earlier work; for Median time to maximal concentration range: across dose range
[10] = final population PK model, derived from steady-state parameters and fold changes
[11] = final population PK model, single dose to steady state

## N#Cc1ccnc(N2C(=O)CC[C@H]2C(=O)N(c2cncc(F)c2)[C@H](C(=O)NC2CC(F)(F)C2)c2ccccc2Cl)c1 [ivosidenib]
[1]; at 6551 ng/ml, geometric mean Cmax for 500 mg q.d.
  Predicted ΔQTcF: 17.2 ms
[1]; in vivo
  Relationship between ΔQTcF and ivosidenib concentration: significant direct relationship
[1]; linear mixed-effects model
  Increase of ΔQTcF with plasma ivosidenib concentration (slope): 0.00258 msec/(ng/ml)
[2]
  Cmax: 6550 ng/mL
[3]
  Protein bound: ~ 90%
CYP2C9
  Inducer status: may also be an inducer
mIDH1 R/R AML; 174 patients with mIDH1 R/R AML
  Rate of CR plus CRh: 32.8%
mIDH1 R/R AML
  Median duration of CR/CRh: 8.2 months
  Median time to CR/CRh response: 2 months
CYP2C8
  Contribution to metabolism of ivosidenib: minor contributions
CYP2C8; in vitro
  Inducer status: may also be an inducer
R/R AML; AUCss quartile 1
  Incidence of CR (complete remission): 11 (22%) n
  Incidence of CR/CRh: 17 (33%) n
  Incidence of OR (overall response): 20 (39%) n
R/R AML; AUCss quartile 2
  Incidence of CR (complete remission): 12 (24%) n
  Incidence of CR/CRh: 15 (30%) n
  Incidence of OR (overall response): 18 (36%) n
R/R AML; AUCss quartile 3
  Incidence of CR (complete remission): 9 (18%) n
  Incidence of CR/CRh: 12 (24%) n
  Incidence of OR (overall response): 18 (36%) n
R/R AML; AUCss quartile 4
  Incidence of CR (complete remission): 11 (22%) n
  Incidence of CR/CRh: 15 (30%) n
  Incidence of OR (overall response): 19 (38%) n
R/R AML; logistic regression
  Association between nominal AUCss and probability of clinical response: minimal
R/R AML; of 201 patients with R/R AML
  Patients with OR: 75 patients
  Patients with non-CR/CRh response: 16 patients
[4]; AUCss quartile 1, 51 patients
  AUC: 40.9 to 93.1 µg·h/mL
[4]; AUCss quartile 2, 50 patients
  AUC: 93.4 to 122 µg·h/mL
[4]; AUCss quartile 3, 50 patients
  AUC: 124 to 170 µg·h/mL
[4]; AUCss quartile 4, 50 patients
  AUC: 171 to 361 µg·h/mL
[5]; 100 mg b.i.d. and 300-1200 mg q.d.
  Dose proportionality of exposure: slightly less than dose proportional
[5]; 500 mg q.d., steady state, albumin 37 g/L, weight 74.2 kg, no CYP3A4 inhibitor
  Predicted Cmax in the typical patient: 4827 ng/mL
[5]; concomitant fluconazole
  Reduction in ivosidenib CL/F: 41%
[5]; concomitant posaconazole
  Reduction in ivosidenib CL/F: 35%
[5]; concomitant voriconazole
  Reduction in ivosidenib CL/F: 36%
[5]; covariate analysis
  Effect of concomitant pantoprazole or famotidine on CL/F: did not affect
  Impact of mild CYP3A4 inhibitors: minimal
[5]; covariate analysis, patients with mild hepatic impairment
  Correlation between CL/F and hepatic function indicators: no correlation
[5]; final population PK model
  Albumin ratio-CL/F exponent: 0.99
  Albumin ratio-Vc/F exponent: 1.1
  Baseline albumin-Vc/F exponent: 0.73
  Decrease in relative bioavailability from single dose to steady state: 2 fold
  Fold change in CL with mild CYP3A inhibitors: 1.04
  Fold change in CL with other moderate/strong CYP3A inhibitors: 0.92
  Increase in exposure with a doubling of dose: ~ 40%
  Steady-state Q/F: 15.8 L/h
  Steady-state Vc/F: 234 L
  Steady-state Vp/F: 151 L
  Tlag (zero-order release duration, lag-time): 0.27 h
  ka (first-order absorption rate constant): 1.38 h⁻¹
[5]; final population PK model, baseline body weight
  Wt-Vc/F exponent: 0.92
[5]; final population PK model, concomitant fluconazole
  Fold change in CL with fluconazole: 0.59
[5]; final population PK model, concomitant posaconazole
  Fold change in CL with posaconazole: 0.65
[5]; final population PK model, concomitant voriconazole
  Fold change in CL with voriconazole: 0.64
[5]; [10]
  First-dose CL/F: 1.63 L/h
  First-dose Q/F: 4.8 L/h
  First-dose Vc/F: 71 L
  First-dose Vp/F: 46 L
[5]; final population PK model, oral, patients with mIDH1 advanced hematologic malignancies
  Steady-state CL/F: 5.39 L/h
[5]; [11]
  Steady-state fold change in CL: 1.66
  Steady-state fold change in Frel: 0.5
[5]; human, in vivo
  Effect of time-varying albumin changes on plasma exposure: less than 20%
[5]; moderate/strong CYP3A4 inhibitors
  Increase in AUCss: 60%
Exposure-safety analysis; 253 patients
  Incidence of new or worsening all grade ALT: 15%
Exposure-safety analysis; logistic regression
  Association between incidence of events for all safety end points and AUCss: no association
[6]
  Effect of mild/moderate hepatic impairment on ivosidenib exposure: did not lead to clinically relevant changes in ivosidenib exposure
CYP2B6
  Contribution to metabolism of ivosidenib: minor contributions
CYP2B6; in vitro
  Inducer status: may also be an inducer
[7]
  Change in plasma AUC with itraconazole: 1.69 fold
Human CYP3A4; CYP3A4
  Contribution to metabolism of ivosidenib: major metabolism pathway
Human CYP3A4; in vitro, human CYP3A4
  Inducer status: inducer
  Substrate status: substrate
[8]
  Predicted change in plasma AUC in the presence of itraconazole: 1.44 fold
[9]; after a single dose
  Half-life: 72 to 138 h
[9]; daily dosing
  Time to steady state: ≤ 14 days
[9]; multiple dosing
  Median time to maximal concentration range: 1.9 to 4.0 h
[9]; single dose administration
  Median time to maximal concentration range: 2.4 to 5.5 h
